20 molecules from ChEMBL document CHEMBL2424586, “Polyoxygenated cinnamoylcoumarins as conformationally constrained analogs of cytotoxic diarylpentanoids: synthesis and biological activity” (Eur J Med Chem, 2013) can be followed below.

The structures appear in SMILES notation.

A short description of assay [1]: Antioxidant activity assessed as ferric ion reducing ability after 20 mins by FRAP assay. It counts as functional. Put shortly:
(§1)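 FRAP reagent: acetate buffer (300 mM, pH 3.6), TPTZ (10 mM in 40 mM HCl) and FeCl3 (20 mM) at 10:1:1, diluted to 1/3 with methanol and pre-warmed to 37 °C. Diluted compound added, 20 min at 37 °C, A593. Values read from FeSO4·7H2O calibration curve; quercetin as reference.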

Assay [2] relates to Radical scavenging activity. Nature of the assay: Antioxidant activity assessed as DPPH free radical scavenging activity after 30 mins. In kind it is functional.
For the next assay, the system named is K562. The assay is described as follows: Cytotoxicity against human K562 cells after 72 hrs by MTT assay. In kind it is functional, cell-based. The conditions noted are these: K562, 72 h. Put shortly:
(§2)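 MCF-7 grown as monolayer, K562 and MOLT-4 in suspension; seeded at 30,000, 40,000 and 40,000 cells/ml respectively and incubated overnight at 37 °C. Compounds dissolved in DMSO, diluted in medium, final DMSO ≤0.5%; cisplatin as reference.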

A further assay has as its system MCF7. Nature of the assay: Cytotoxicity against human MCF7 cells after 72 hrs by MTT assay. It counts as functional, cell-based. The conditions noted are these: MCF7, 72 h. In a few lines: as §2
The test system of a further assay is MOLT-4. Nature of the assay: Cytotoxicity against human MOLT4 cells after 72 hrs by MTT assay. In kind it is functional, cell-based. The settings on record: MOLT-4, 72 h. Put shortly: as §2
The species named for a further assay is Rattus norvegicus. The assay is described as follows: Reduction of total thiol content in Wistar rat liver mitochondria after 1 hr by DTNB method. It counts as functional. Put shortly:
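Wistar rat liver mitochondria isolated by differential centrifugation (1500 × g, then 10,000 × g, 10 min, 4 °C) and suspended in Tris-HCl 0.05 M/sucrose 0.25 M/KCl/MgCl2/Na2HPO4, pH 7.4. Protein by Bradford. Mitochondria (1 mg/mL) exposed 1 h to compound, then total thiols measured by DTNB at 412 nm against a GSH standard curve; mean ± SD, n = 3.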

Assay [3] is described as follows: Antioxidant activity assessed as ferric ion reducing ability after 20 mins by FRAP assay relative to quercetin. In kind it is functional. Put shortly: as §1

For `COc1cc(/C=C/C(=O)c2cc3cc(O)ccc3oc2=O)cc(OC)c1OC`, the Activity in assay [1] came out at 9.6 mM. Also, the IC50 turned out to be 180 µM in assay [2], 8.8 µM with K562, 10.9 µM in the assay with MCF7 and 3.9 µM in the assay on MOLT-4.
For the molecule `O=c1c(O)c(-c2ccc(O)c(O)c2)oc2cc(O)cc(O)c12` [QUERCETIN], in assay [1], the Activity came to 87.1 mM. The IC50 in assay [2] worked out at 8.12 µM.
For the molecule `O=C(/C=C/c1ccc2c(c1)OCO2)c1cc2cc(OCc3ccccc3)ccc2oc1=O`, the Activity in assay [1] was found to be 12.6 mM. Also, the IC50 in assay [2] was 570 µM; in the assay with K562 it was over 50 µM; in the assay with MCF7, over 50 µM; in the assay with MOLT-4 it was over 50 µM.
For the molecule `O=C(/C=C/c1ccc2c(c1)OCO2)c1cc2ccc(O)cc2oc1=O`, the Activity in assay [1] was found to be 13.7 mM. Besides, the IC50 in assay [2] was 540 µM; in the assay on K562, 31.7 µM; with MCF7 it was 38.9 µM; with MOLT-4, 26.2 µM.
In the case of `COc1cccc(COc2ccc3cc(C(=O)/C=C/c4ccc(C)cc4)c(=O)oc3c2)c1`, in assay [1], the Activity turned out to be 6.6 mM. The IC50 is 2630 µM in assay [2], over 50 µM with K562, over 50 µM with MCF7 and over 50 µM with MOLT-4.
As to `O=C(/C=C/c1ccc2c(c1)OCO2)c1cc2cc(O)ccc2oc1=O`, the Activity in assay [1] turned out to be 15.3 mM. The half-inhibitory concentration (IC50) in assay [2] came to 480 µM; with K562, 14.6 µM; in the assay on MCF7, 9.7 µM; in the assay with MOLT-4, 2 µM.
With `COC(=O)c1ccc(/C=C/C(=O)c2cc3cc(O)ccc3oc2=O)cc1`, the values for the IC50 with K562, with MCF7 and in the assay on MOLT-4 were 15.8 µM, 1.3 µM and 7.1 µM, respectively.
As to `COc1cc(/C=C/C(=O)c2cc3ccc(O)cc3oc2=O)cc(OC)c1OC`, the Activity in assay [1] was 8.7 mM; in the assay listed under Rattus norvegicus, “Dose-dependent effect”. In addition, the IC50 stood at 190 µM in assay [2], 7.3 µM with K562, 8.8 µM in the assay on MCF7 and 3.8 µM in the assay with MOLT-4.
In the case of `COc1cccc(COc2ccc3cc(C(=O)/C=C/c4ccc(Cl)cc4Cl)c(=O)oc3c2)c1`, the Activity in assay [1] worked out at 7.1 mM. In addition, the half-inhibitory concentration (IC50) in assay [2] worked out at 480 µM.
As for `COc1cccc(COc2ccc3cc(C(=O)/C=C/c4ccccc4)c(=O)oc3c2)c1`, the Activity in assay [1] was 10.4 mM. In addition, the IC50 is 890 µM in assay [2], over 100 µM in the assay with K562, 33.7 µM in the assay on MCF7 and over 100 µM in the assay on MOLT-4.
Consider `COc1cccc(/C=C/C(=O)c2cc3cc(O)ccc3oc2=O)c1OC`, for which the fold change (FC) in assay [3] came to 0.3. In assay [1], the Activity was 25.7 mM. Moreover, the 50% inhibitory concentration (IC50) in assay [2] came to 160 µM; in the assay on K562 it was 17.3 µM; in the assay on MCF7 it was 8.8 µM; in the assay on MOLT-4, 6.7 µM.
Regarding `COc1cccc(COc2ccc3cc(C(=O)/C=C/c4ccc5c(c4)OCO5)c(=O)oc3c2)c1`, the Activity in assay [1] is 7.5 mM. For the same molecule, the IC50 in assay [2] is 460 µM; with K562, 22.8 µM; with MCF7, over 100 µM; in the assay with MOLT-4, over 100 µM.
With `COC(=O)c1ccc(/C=C/C(=O)c2cc3ccc(O)cc3oc2=O)cc1`, the figures for the IC50 in the assay with K562, in the assay on MCF7 and with MOLT-4 were 4.4 µM, 5.5 µM and 3.7 µM, respectively.
As for `COc1cccc(/C=C/C(=O)c2cc3ccc(O)cc3oc2=O)c1OC`, the fold change (FC) in assay [3] worked out at 0.3. The Activity in assay [1] is 25.2 mM; in the assay listed under Rattus norvegicus, “Dose-dependent effect”. Besides, the IC50 in assay [2] amounted to 150 µM; in the assay on K562, 14.6 µM; in the assay with MCF7, 16.6 µM; with MOLT-4 it was 7 µM.
Regarding `COc1ccc(/C=C/C(=O)c2cc3ccc(OCc4cccc(OC)c4)cc3oc2=O)cc1`, the Activity in assay [1] was 14.3 mM. Moreover, the IC50 in assay [2] is 930 µM; with K562 it was over 100 µM; in the assay on MCF7 it was over 100 µM; in the assay with MOLT-4 it was over 100 µM.
For the molecule `COc1cccc(/C=C/C(=O)c2cc3cc(OCc4ccccc4)ccc3oc2=O)c1OC`, the Activity in assay [1] came to 4.4 mM. The IC50 in assay [2] came to 1270 µM; with K562, 48.9 µM; in the assay on MCF7, 21.3 µM; in the assay with MOLT-4, 23.6 µM.
Regarding `COc1cccc(COc2ccc3cc(C(=O)/C=C/c4c(Cl)cccc4Cl)c(=O)oc3c2)c1`, the Activity in assay [1] is 5.3 mM. Also, the IC50 in assay [2] amounted to 940 µM; with K562 it was 15.6 µM; with MCF7 it was 10.1 µM; in the assay with MOLT-4, 12.5 µM.
In the same order, the values of `COc1cc(/C=C/C(=O)c2cc3cc(OCc4ccccc4)ccc3oc2=O)cc(OC)c1OC` are 8.1 mM, 1150 µM, 66.4 µM, 26.5 µM and 10.3 µM.
`COc1cccc(COc2ccc3cc(C(=O)/C=C/c4cc(OC)ccc4OC)c(=O)oc3c2)c1`: the Activity in assay [1] amounted to 9.5 mM. Also, the IC50 in assay [2] was 750 µM; in the assay with K562, 35.1 µM; in the assay with MCF7 it was over 100 µM; in the assay with MOLT-4, 13.8 µM.
Regarding `COc1cccc(COc2ccc3cc(C(=O)/C=C/c4cccc(OC)c4OC)c(=O)oc3c2)c1`, the Activity in assay [1] was found to be 7.6 mM. The IC50 in assay [2] amounted to 720 µM; with K562, 45.5 µM; in the assay on MCF7 it was 35.1 µM; in the assay on MOLT-4, 22.8 µM.
